The values that follow come from ChEMBL document CHEMBL5257128, “Design, synthesis and biological evaluation of covalent peptidomimetic 3CL protease inhibitors containing nitrile moiety” (Bioorg Med Chem, 2023).

In data set [1] the target is Replicase polyprotein 1ab (Severe acute respiratory syndrome coronavirus 2, UniProt P0DTD1). Nature of the data set: Inhibition of full length SARS-CoV-2 3CL protease expressed in Escherichia coli BL21 (DE3) using Dacyl-KTSAVLQSGFRKME-Edans fluorogenic peptide as substrate pre-incubated for 10 mins followed by substrate addition by FRET assay.
Data set [2] is described as follows: Observed volume of distribution at steady state in mouse at 10 mg/kg, iv by LC-MS/MS analysis. To be noted: in vivo. Type of data set: ADME, organism-based.
Another data set concerns SARS-CoV-2. Nature of the data set: Antiviral activity against SARS-CoV-2 infected in African green monkey Vero E6 cells pre-incubated for 1 hr followed by viral infection measured after 2 hrs by qRT-PCR analysis. Format: functional, organism-based. To be noted: Severe acute respiratory syndrome coronavirus 2, Vero C1008. (In general: In qPCR the cycle at which signal appears reflects the starting amount.)

Data set [3] in a line: Metabolic stability in mouse liver microsomes assessed as half life in presence of NADPH incubated upto 45 mins by LC/MS analysis. Format: ADME, Microsome. To be noted: 0.75 h. The method in brief: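 Mouse liver microsomes at 0.5 mg/mL final protein in K/Mg buffer, preincubated 5 min at 37 °C. Reaction started with NADPH (6 mM stock) and sampled at 0, 5, 15, 30 and 45 min. Each sample was quenched with acetonitrile containing internal standard, centrifuged, diluted with water, and analysed by LC/MS for remaining parent.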

A short description of data set [4]: Observed AUCinfinity in mouse at 20 mg/kg, po by LC-MS/MS analysis. Type of data set: ADME, organism-based. Details: dose 20 mg/kg, route po. To be noted: in vivo.
Data set [5] can be described thus: Cmax in mouse at 20 mg/kg, po by LC-MS/MS analysis. Type of data set: ADME, organism-based. Also on record: dose 20 mg/kg, route po. To be noted: in vivo.
Data set [6] can be described thus: Cmax in mouse at 10 mg/kg, iv by LC-MS/MS analysis. Type of data set: ADME, organism-based. Also on record: dose 10 mg/kg, route iv. To be noted: in vivo.
Data set [7] can be described thus: Oral bioavailability in mouse at 20 mg/kg by LC-MS/MS analysis. Type of data set: ADME, organism-based. To be noted: in vivo.
A short description of data set [8]: AUClast in mouse at 10 mg/kg, iv by LC-MS/MS analysis. Format: ADME, organism-based. To be noted: in vivo. Also on record: dose 10 mg/kg, route iv.
Data set [9] is described as follows: Observed MRTinfinity in mouse at 20 mg/kg, po by LC-MS/MS analysis. To be noted: in vivo. Format: ADME, organism-based.
Data set [10] can be described thus: Observed AUCinfinity in mouse at 10 mg/kg, iv by LC-MS/MS analysis. Format: ADME, organism-based. Details: dose 10 mg/kg, route iv. To be noted: in vivo.
Data set [11] in a line: AUClast in mouse at 20 mg/kg, po by LC-MS/MS analysis. Format: ADME, organism-based. Details: dose 20 mg/kg, route po. To be noted: in vivo.
A short description of data set [12]: Tmax in mouse at 10 mg/kg, iv by LC-MS/MS analysis. Type of data set: ADME, organism-based. To be noted: in vivo.
Data set [13] is described as follows: Observed MRTinfinity in mouse at 10 mg/kg, iv by LC-MS/MS analysis. Type of data set: ADME, organism-based. To be noted: in vivo.
Data set [14] can be described thus: Metabolic stability in human liver microsomes assessed as half life in presence of NADPH incubated upto 45 mins by LC/MS analysis. To be noted: 0.75 h. Type of data set: ADME, Microsome. In outline:
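Human or mouse liver microsomes, final protein 0.5 mg/mL, in K/Mg buffer. Compound was added from a 1.5 µM spiking solution containing 0.75 mg/mL microsomes, then preincubated 5 min at 37 °C. The reaction was started with NADPH (6 mM stock) and sampled at 0, 5, 15, 30 and 45 min. Samples were quenched with acetonitrile containing internal standard, centrifuged, and the supernatant analysed by LC/MS.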
In general terms: Liver microsomes are vesicles of endoplasmic reticulum, rich in cytochrome P450 enzymes.

Another data set relates to Vero C1008. The data set can be described thus: Cytotoxicity against African green monkey Vero E6 cells assessed as reduction in cell viability measured after 24 hrs by CCK8 assay. Type of data set: toxicity, cell-based. To be noted: chlorocebus sabaeus, vero c1008, 24 h. (Formazan colour is commonly taken as a measure of viable cells.)
The nature of data set [15]: Selectivity Index, ratio of CC50 for African green monkey Vero E6 cells to EC50 for antiviral activity against SARS-CoV-2 infected in African green monkey Vero E6. Format: toxicity, Vero C1008. To be noted: read-out: Ratio CC50/EC50.
Data set [16] is described as follows: Tmax in mouse at 20 mg/kg, po by LC-MS/MS analysis. Format: ADME, organism-based. To be noted: in vivo.
Data set [17] in a line: Half life in mouse at 20 mg/kg, po by LC-MS/MS analysis. To be noted: in vivo. Type of data set: ADME, organism-based.
Data set [18] is described as follows: Half life in mouse at 10 mg/kg, iv by LC-MS/MS analysis. Format: ADME, organism-based. To be noted: in vivo.

For the compound `CC(C)(C)[C@H](NS(=O)(=O)C1CC1)C(=O)N1C[C@H]2[C@@H]([C@H]1C(=O)N[C@H](C#N)C[C@@H]1CCNC1=O)C2(C)C`, 22.8 nM corresponded to half-maximal inhibition in data set [1] (IC50).
Take `CC(C)(C)[C@H](NC(=O)C(F)(F)F)C(=O)N1CC2(CC2)C[C@H]1C(=O)N[C@H](C#N)C[C@@H]1CCNC1=O`: 36.8 nM corresponded to half-maximal inhibition in data set [1] (IC50).
With `CC(C)(C)[C@H](NC(=O)C(F)(F)F)C(=O)N1C[C@H]2[C@@H]([C@H]1C(=O)N[C@H](C#N)C[C@@H]1CCNC1=O)C2(C)C`, the Vdss (in general, a proportionality between amount in the body and measured concentration, not a real space) in [2] (iv, 10 mg/kg) stood at 1.18 L/kg. Besides, the EC50 (as a rule, the concentration needed to bring the measured effect to its halfway point) in the data set with SARS-CoV-2 was found to be 580 nM. The values for the t1/2 in [3] and in data set [14] were 4.64 min and 37.93 min, respectively. Also, the AUC (in general, the area under the concentration-time curve, a measure of exposure) in data set [4] worked out at 2311.94 ng·h/mL; in data set [10], 3361.32 ng·h/mL. Also, the Cmax (as a rule, the highest concentration seen after dosing) was 2521.64 ng/mL in data set [5] and 9630 ng/mL in data set [6]. Besides, in [7], the F came out at 34.59%. The AUClast came out at 3336.46 ng·h/mL in data set [8] and 2308.32 ng·h/mL in [11]. The figures for the MRT in [9] and in [13] were 51 min and 23.4 min, respectively. Further, the Tmax (commonly the time at which the peak concentration occurs) in data set [12] was found to be 4.98 min.
In the case of `CC(C)(C)[C@H](NS(=O)(=O)C(F)(F)F)C(=O)N1C[C@H]2[C@@H]([C@H]1C(=O)N[C@H](C#N)C[C@@H]1CCNC1=O)C2(C)C`, the Vd in data set [2] (read-out: Vdss) is 0.69 L/kg. In addition, the EC50 in the data set with SARS-CoV-2 was found to be 170 nM. Further, the IC50 (in general, the concentration at which inhibition is half-maximal) in data set [1] was found to be 22.4 nM. Besides, the CC50 – broadly, the concentration that lowers cell viability or growth by half – in the data set on Vero C1008 was > 200000 nM. In addition, the t1/2 in [3] is 97.89 min; in data set [17], 42.6 min; in data set [18], 21 min; in [14], 652.17 min. Besides, the selectivity ratio in data set [15] is > 1500. The Tmax was determined as 30 min in [16] and 4.8 min in [12]. Besides, the AUC came out at 1904.9 ng·h/mL in [4] and 4120.05 ng·h/mL in data set [10]. The Cmax in data set [5] was found to be 2052.36 ng/mL; in data set [6], 10500 ng/mL. This compound displayed a F in data set [7] of 23.09%. For the same compound, the AUClast is 4118.55 ng·h/mL in data set [8] and 1901.84 ng·h/mL in data set [11]. The figures for the MRT in data set [9] and in data set [13] were 48 min and 17.4 min, respectively.
In the case of `CC(C)(C)[C@H](NC(=O)C(F)(F)F)C(=O)N1[C@@H]2CC[C@@H](C2)[C@H]1C(=O)N[C@H](C#N)C[C@@H]1CCNC1=O`, the IC50 in data set [1] worked out at 54.6 nM.
